Reference: PubChem BioAssay
Calls of active or inactive are those of the source.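 The calls were made as follows, unless noted: active = viability at or under a set limit in both replicates, limit being median viability minus 3 SD (cut at about 48% in these data, passing the limit was not always enough); inconclusive = at or under the limit in just one replicate; inactive = at or above the limit in both replicates.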

What was measured:
[1] = reducers of endogenous Her2 protein level, primary screen, SKBR3 breast tumor cells, AlphaScreen, ATP viability (AID 461;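 active = Her2 level under about 52% in both replicate screens, with viability over 70% of control, limit read from the data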;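 as to Her2 level: lower value means less Her2 protein in the cells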;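 as to viability: percent of carrier control wells set as 100% viability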); settings: 18-24 h, measured here: SKBR3 viability, ATP luminescence, at 10 µM
[2] = target: Receptor tyrosine-protein kinase erbB-2 (Homo sapiens) (UniProt P04626); assay: as above; settings: 18-24 h, at 10 µM, stronger effect = lower value
[3] = SK-BR-3 cell growth inhibitors, pilot screen, 24 h, human (AID 572;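 active = viability at or below 10% of carrier control in both of two separate runs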;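 also: compound exposure lasted between 18 and 24 h rather than exactly 24 h; 100% = carrier-treated control wells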); settings: SK-BR-3 viability, CellTiter-Glo luminescence, at 10 µM, stronger effect = lower value
[4] = HUVEC growth inhibition – cell-based, human, primary screen (AID 575;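 active = viability at or below 30% in both replicate assays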;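 also: 100% = median of untreated cell wells with 0.1% DMSO on each plate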); settings: HUVEC proliferation, CellTiter-Glo luminescence, 72 h; at 10 µM; stronger effect = lower value
Method in brief: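 material = primary HUVEC, no more than 12 passages | input = 1250 cells per well | controls = vehicle and MePR control wells | measured by = CTG luminescence | times = 72 h compound incubation | format = collagen-coated 384-well format | read-out = % viability vs DMSO wells | doses = single 10 µM dose, 0.1% DMSO, from 5x medium stock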

[5] = growth inhibitors of H69AR lung tumor, primary screen, human, duplicate replicates (AID 580); settings: H69AR lung tumor cells viability, ATP luminescence, 72 h; at 10 µM; stronger effect = lower value;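 also: 100% = mean luminescence of untreated wells and 0% = no signal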
[6] = reversal of MRP1-mediated doxorubicin resistance, pilot screen, H69AR cells, doxorubicin co-treatment (AID 601;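 active = viability loss from added drug above about 55%, and viability with drug at most 40%, in both replicates, limit read from the data, passing the limit was not always enough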); settings: CellTiter-Glo, 72 h, at 10 µM; for differential viability (reversal): stronger effect = higher value
[7] = 384-well plate pilot, post-Golgi transport modulator project, inhibition of yeast transport mutant growth (AID 636; in the data active = inhibition above about 31%); settings: absorbance 615 nm, about 18 h, stronger effect = higher value
[8] = growth suppression of yeast trafficking mutant, preliminary HTS, modulators of trafficking downstream of Golgi apparatus project, 1536-format plate, OD 615 nm (AID 637; in the data active = inhibition above about 30%); settings: yeast transport mutant growth, absorbance 615 nm, 18 h; stronger effect = higher value
[9] = H69AR cells + 2 uM doxorubicin, measured here: viability with 2 uM doxorubicin, stronger effect = lower value
[10] = H69AR cells, compound alone cytotoxicity

Receptor tyrosine-protein kinase erbB-2 (Homo sapiens), sequence (P04626 whole entry, looked up): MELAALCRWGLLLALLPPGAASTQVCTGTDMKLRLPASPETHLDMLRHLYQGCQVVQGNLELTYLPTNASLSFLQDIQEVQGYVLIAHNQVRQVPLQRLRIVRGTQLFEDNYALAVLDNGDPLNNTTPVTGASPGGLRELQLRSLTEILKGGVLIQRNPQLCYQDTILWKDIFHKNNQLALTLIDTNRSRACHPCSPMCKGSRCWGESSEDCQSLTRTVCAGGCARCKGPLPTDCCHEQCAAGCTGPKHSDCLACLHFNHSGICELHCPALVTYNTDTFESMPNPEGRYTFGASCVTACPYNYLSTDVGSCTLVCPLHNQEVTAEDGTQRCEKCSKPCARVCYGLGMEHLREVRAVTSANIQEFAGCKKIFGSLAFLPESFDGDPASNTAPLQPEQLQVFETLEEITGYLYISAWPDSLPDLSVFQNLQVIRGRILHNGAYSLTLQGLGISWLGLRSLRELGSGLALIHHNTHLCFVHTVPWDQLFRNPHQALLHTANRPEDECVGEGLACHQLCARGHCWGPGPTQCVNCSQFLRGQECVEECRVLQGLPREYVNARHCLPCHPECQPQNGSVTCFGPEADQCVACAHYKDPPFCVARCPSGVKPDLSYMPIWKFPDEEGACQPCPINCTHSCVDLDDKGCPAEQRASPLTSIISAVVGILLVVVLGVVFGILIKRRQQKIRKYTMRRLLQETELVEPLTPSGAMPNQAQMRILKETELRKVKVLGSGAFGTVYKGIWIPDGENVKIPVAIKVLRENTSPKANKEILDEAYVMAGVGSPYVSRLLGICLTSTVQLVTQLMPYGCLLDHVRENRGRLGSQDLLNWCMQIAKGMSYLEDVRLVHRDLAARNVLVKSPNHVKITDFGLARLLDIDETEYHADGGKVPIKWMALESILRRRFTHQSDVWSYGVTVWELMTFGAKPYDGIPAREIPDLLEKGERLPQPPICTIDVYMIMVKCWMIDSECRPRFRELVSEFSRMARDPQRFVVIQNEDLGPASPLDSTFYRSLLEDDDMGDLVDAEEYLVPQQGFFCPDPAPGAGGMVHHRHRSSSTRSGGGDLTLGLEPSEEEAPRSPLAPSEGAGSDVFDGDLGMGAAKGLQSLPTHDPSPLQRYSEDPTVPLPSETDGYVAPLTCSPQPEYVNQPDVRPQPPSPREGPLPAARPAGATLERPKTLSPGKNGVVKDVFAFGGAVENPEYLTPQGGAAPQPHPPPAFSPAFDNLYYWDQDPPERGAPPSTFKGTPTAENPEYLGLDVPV

SMILES | viability [1] [%] | Her2 level [2] | viability [3] | viability [4] | viability [5] | differential viability (reversal) ([6]; H69AR cells + 2 uM doxorubicin) | viability [6, 9] [%] | viability [6, 10] [%] | inhibition [7] | inhibition [8]
O=C(Nc1cccc(C(F)(F)F)c1)c1cccnc1N1CCCC1 | 99 | 102% (inactive) | 99% (inactive) | 102% (inactive) | 95% (inactive) | -6.8% (inactive) | 102 | 95 | -2% (inactive) | -1.29% (inactive)
COC(=O)c1sccc1NC(=O)c1csc(C)c1 | 87 | 20% (active) | 87% (inactive) | 60.8% (inactive) | 69.1% (inactive) | 2.06% (inactive) | 67.1 | 69.1 | -3.64% (inactive) | -0.66% (inactive)
CCOC(=O)CN(C(=O)CSc1nnc(-c2ccncc2)n1CCCN(C)C)c1ccccc1 | 107 | 98.5% (inactive) | 107% (inactive) | 106% (inactive) | 87.6% (inactive) | 9.5% (inactive) | 78.1 | 87.6 | -5.19% (inactive) | 1.9% (inactive)
O=c1c2c(nc3nc(CCc4ccccc4)[nH]n13)CCC2 | 112 | 92% (inactive) | 112% (inactive) | 86.6% (inactive) | 91% (inactive) | 14% (inactive) | 77 | 91 | -6% (inactive) | 0.16% (inactive)
CCC(=O)Nc1cc(C(=O)NCC2CCCN2CC)c(OC)cc1N(C)C (stereo not given) | 101 | 111% (inactive) | 101% (inactive) | 91.8% (inactive) | 114% (inactive) | 19.7% (inactive) | 93.9 | 114 | -1.47% (inactive) | -3.23% (inactive)
O=S(=O)(c1ccc2nc(Cc3cccc(C(F)(F)F)c3)[nH]c2c1)N1CCOCC1 | 104 | 91% (inactive) | 104% (inactive) | 67.9% (inactive) | 82.9% (inactive) | 3.53% (inactive) | 79.4 | 82.9 | -1.69% (inactive) | -0.16% (inactive)
COc1ccc(-n2c(SCC#N)nc3ccccc3c2=O)cc1 | 77 | 106% (inactive) | 77% (inactive) | 93.5% (inactive) | 96.4% (inactive) | -12.8% (inactive) | 109 | 96.4 | 5.06% (inactive) | 3.28% (inactive)
CS(=O)(=O)Nc1ccc(S(=O)(=O)Nc2nccs2)cc1 | 97 | 90% (inactive) | 97% (inactive) | 116% (inactive) | 95.9% (inactive) | 3.66% (inactive) | 92.2 | 95.9 | -2.93% (inactive) | 1.31% (inactive)
O=C(CN1C(=O)c2cccc3cccc1c23)NCC1CCCO1 (stereo not given) | 104 | 116% (inactive) | 104% (inactive) | 98.8% (inactive) | 96.5% (inactive) | 1.85% (inactive) | 94.7 | 96.5 | 1.05% (inactive) | 1.97% (inactive)
Nc1nnc(SCC(=O)N2CCc3ccccc32)n1-c1ccccc1 | 102 | 80% (inactive) | 102% (inactive) | 82% (inactive) | 101% (inactive) | 6.62% (inactive) | 94.5 | 101 | -4.8% (inactive) | 0.32% (inactive)
O=C(CSc1nnc(CNC(=O)c2cccs2)o1)NC1CCCC1 | 102 | 100% (inactive) | 102% (inactive) | 102% (inactive) | 82.4% (inactive) | -0.76% (inactive) | 83.2 | 82.4 | -0.26% (inactive) | -1.17% (inactive)
CCCc1c(O)nc(SCC(=O)NCCc2ccc(OC)c(OC)c2)[nH]c1=O | 95 | 93.5% (inactive) | 95% (inactive) | 84.6% (inactive) | 104% (inactive) | -0.29% (inactive) | 104 | 104 | -4.53% (inactive) | -2.26% (inactive)
Cc1cnn(Cc2ccccc2)c1N | 115 | 73.5% (inactive) | 115% (inactive) | 84.3% (inactive) | 88.7% (inactive) | 11.2% (inactive) | 77.6 | 88.7 | -6.08% (inactive) | 4.76% (inactive)
CCc1cccc2c(=O)c(C(=O)NCCN3CCOCC3)c[nH]c12 | 104 | 113% (inactive) | 104% (inactive) | 102% (inactive) | 108% (inactive) | 18.2% (inactive) | 90 | 108 | -5.47% (inactive) | 1.29% (inactive)
CCOC(=O)c1cnc(SCC)[nH]c1=O | 84.5 | 101% (inactive) | 84.5% (inactive) | 84.4% (inactive) | 97% (inactive) | -5.68% (inactive) | 103 | 97 | -1.92% (inactive) | -8% (inactive)
CN1CCCN(CC(O)COCc2cccs2)CC1 (stereo not given) | 89.5 | 84% (inactive) | 89.5% (inactive) | 87.3% (inactive) | 111% (inactive) | 14.2% (inactive) | 96.6 | 111 | -5.54% (inactive) | -1.8% (inactive)

SMILES | viability [1] [%] | Her2 level [2] | viability [3] | viability [4] | viability [5] | differential viability (reversal) ([6]; H69AR cells + 2 uM doxorubicin) | viability [6, 9] [%] | viability [6, 10] [%] | inhibition [7] | inhibition [8]
CC(C)(C)n1cnc2cc(NS(=O)(=O)c3ccc(Br)cc3)ccc21 | 104 | 69.5% (inactive) | 104% (inactive) | 80.2% (inactive) | 87% (inactive) | -8.39% (inactive) | 95.4 | 87 | -1.58% (inactive) | -0.48% (inactive)
Cc1nc2ccccc2c(=O)n1CC(=O)N1CCOCC1 | 120 | 90.5% (inactive) | 120% (inactive) | 107% (inactive) | 90.4% (inactive) | -9.46% (inactive) | 99.8 | 90.4 | 0.67% (inactive) | -4.35% (inactive)
COc1ccccc1CN1CCCC(C(=O)N(C)Cc2ccccc2)C1 (stereo not given) | 70 | 116% (inactive) | 70% (inactive) | 99.1% (inactive) | 81.1% (inactive) | 3.71% (inactive) | 77.4 | 81.1 | -0.77% (inactive) | 5% (inactive)
Cc1cccc(NC(=O)Cn2c(=O)n(C)c3ccccc32)c1 | 100 | 90.5% (inactive) | 100% (inactive) | 100% (inactive) | 102% (inactive) | 9.13% (inactive) | 92.9 | 102 | -3.33% (inactive) | -2.7% (inactive)
COc1ccc(OC)c(N(CC(=O)N2CCN(c3cc(Cl)ccc3C)CC2)S(C)(=O)=O)c1 | 100 | 94% (inactive) | 100% (inactive) | 78.2% (inactive) | 75.9% (inactive) | 3.83% (inactive) | 72 | 75.9 | -5.53% (inactive) | 0.48% (inactive)
Cc1ccc(C)c(N2CCN(C(=O)C3CCN(S(=O)(=O)c4c(C)noc4C)CC3)CC2)c1 | 104 | 72% (inactive) | 104% (inactive) | 74.8% (inactive) | 83.4% (inactive) | 27.8% (inactive) | 55.6 | 83.4 | -2.89% (inactive) | -3.97% (inactive)
O=C(NCCN1CCOCC1)c1ccc2c(c1)N(Cc1ccccc1)C(=O)CS2 | 89.5 | 111% (inactive) | 89.5% (inactive) | 97.8% (inactive) | 99.4% (inactive) | 4.81% (inactive) | 94.6 | 99.4 | 0.67% (inactive) | -0.32% (inactive)
CC(Sc1nnnn1-c1ccccc1)C(=O)Nc1ccc(Cl)cn1 (stereo not given) | 87.5 | 89% (inactive) | 87.5% (inactive) | 73.9% (inactive) | 92.7% (inactive) | 6.54% (inactive) | 86.1 | 92.7 | -2.76% (inactive) | 5.4% (inactive)
CC1N=C2c3ccccc3N=C(SCc3cc(=O)n4cc(Cl)ccc4n3)N2C1=O (stereo not given) | 78.5 | 92.5% (inactive) | 78.5% (inactive) | 79.4% (inactive) | 76.1% (inactive) | -9.46% (inactive) | 85.6 | 76.1 | -4.87% (inactive) | -0.48% (inactive)
COc1cccc(NC(=O)CSc2nnc(-c3cccs3)n2C)c1 | 98 | 78.5% (inactive) | 98% (inactive) | 116% (inactive) | 97.5% (inactive) | 12.2% (inactive) | 85.3 | 97.5 | -6.08% (inactive) | -1.67% (inactive)
CC1CN(C(=O)CSc2nnc(-c3ccncc3)n2-c2ccccc2)CC(C)O1 (stereo not given) | 101 | 112% (inactive) | 101% (inactive) | 103% (inactive) | 97.6% (inactive) | -5% (inactive) | 103 | 97.6 | -1.08% (inactive) | 0.32% (inactive)
CN(Cc1ccccc1)C(=O)c1ccc2c(c1)OCO2 | 101 | 97% (inactive) | 101% (inactive) | 88.2% (inactive) | 108% (inactive) | 17.7% (inactive) | 90.3 | 108 | -2.53% (inactive) | 4.43% (inactive)
O=C(CCN1CCN(c2ccc(F)cc2)CC1)Nc1ccccc1F | 91.5 | 91% (inactive) | 91.5% (inactive) | 90.4% (inactive) | 86% (inactive) | -5.33% (inactive) | 91.3 | 86 | -5.73% (inactive) | 4.75% (inactive)
CCN1CCc2c(C#N)c(N3CCOCC3)nc(NCc3ccccc3)c2C1 | 84.5 | 88% (inactive) | 84.5% (inactive) | 88.4% (inactive) | 81.3% (inactive) | 3.46% (inactive) | 77.8 | 81.3 | -6.03% (inactive) | -4.76% (inactive)
Nc1scc(-c2ccncc2)c1Cl | 90.5 | 77.5% (inactive) | 90.5% (inactive) | 83.5% (inactive) | 96.2% (inactive) | 8.54% (inactive) | 87.7 | 96.2 | -5.07% (inactive) | -3.49% (inactive)
COC(=O)c1oc2ccc(Br)cc2c1NC(=O)CN1CCN(C)CC1 | 92.5 | 100% (inactive) | 92.5% (inactive) | 101% (inactive) | 96.6% (inactive) | 16.2% (inactive) | 80.3 | 96.6 | 1.18% (inactive) | 0.55% (inactive)
